ChEMBL document CHEMBL1140993, “Design, synthesis and preliminary evaluation of novel pyrrolidine derivatives as matrix metalloproteinase inhibitors” (Eur J Med Chem, 2008)

Legend:
Aminopeptidase N = Aminopeptidase N (Homo sapiens, UniProt P15144); experiment: Inhibition of aminopeptidase N by microtiter plate fluorimetric assay; conditions: in the assay text read “spectrophotometric” for “fluorimetric”
How it was run: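 Substrate was L-leucine p-nitroanilide, in 50 mM sodium phosphate buffer, pH 7.2. Enzyme and compound were preincubated 30 min at 37 °C, then incubated 60 min at 37 °C with substrate. OD405 was read. Inhibition % = [OD(100%) − OD(compound)]/[OD(100%) − OD(blank)] × 100, where 100% has no compound and blank has enzyme only.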

[1] = molecular target: 72 kDa type IV collagenase (Homo sapiens, UniProt P08253); experiment: Inhibition of MMP2 by microtiter plate fluorimetric assay
72 kDa type IV collagenase, sequence (P08253 whole entry): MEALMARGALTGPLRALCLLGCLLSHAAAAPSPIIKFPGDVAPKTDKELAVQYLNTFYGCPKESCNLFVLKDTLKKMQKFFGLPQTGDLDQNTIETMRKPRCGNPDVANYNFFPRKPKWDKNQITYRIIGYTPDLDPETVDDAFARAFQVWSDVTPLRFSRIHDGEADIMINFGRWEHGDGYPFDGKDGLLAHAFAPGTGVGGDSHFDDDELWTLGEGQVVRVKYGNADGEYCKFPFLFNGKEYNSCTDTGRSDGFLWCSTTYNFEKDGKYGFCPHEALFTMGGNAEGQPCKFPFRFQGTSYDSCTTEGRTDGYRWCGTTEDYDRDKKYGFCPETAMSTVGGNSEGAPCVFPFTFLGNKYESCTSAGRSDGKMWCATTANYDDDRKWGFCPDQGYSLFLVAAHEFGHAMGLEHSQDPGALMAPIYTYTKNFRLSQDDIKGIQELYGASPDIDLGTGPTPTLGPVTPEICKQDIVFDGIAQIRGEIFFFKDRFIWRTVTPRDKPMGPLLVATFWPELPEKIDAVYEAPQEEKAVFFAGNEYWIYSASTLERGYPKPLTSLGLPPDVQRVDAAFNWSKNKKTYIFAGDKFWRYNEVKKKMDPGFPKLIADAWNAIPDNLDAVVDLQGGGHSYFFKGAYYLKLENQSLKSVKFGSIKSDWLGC
How it was run: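 Substrate was succinylated gelatin, in 50 mM sodium borate buffer, pH 8.5. Compound and enzyme were preincubated 30 min at 37 °C, then incubated another 60 min at 37 °C after substrate addition. Controls were a 100% group without compound and a blank with enzyme only.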

Aminopeptidase N, sequence (P15144 whole entry): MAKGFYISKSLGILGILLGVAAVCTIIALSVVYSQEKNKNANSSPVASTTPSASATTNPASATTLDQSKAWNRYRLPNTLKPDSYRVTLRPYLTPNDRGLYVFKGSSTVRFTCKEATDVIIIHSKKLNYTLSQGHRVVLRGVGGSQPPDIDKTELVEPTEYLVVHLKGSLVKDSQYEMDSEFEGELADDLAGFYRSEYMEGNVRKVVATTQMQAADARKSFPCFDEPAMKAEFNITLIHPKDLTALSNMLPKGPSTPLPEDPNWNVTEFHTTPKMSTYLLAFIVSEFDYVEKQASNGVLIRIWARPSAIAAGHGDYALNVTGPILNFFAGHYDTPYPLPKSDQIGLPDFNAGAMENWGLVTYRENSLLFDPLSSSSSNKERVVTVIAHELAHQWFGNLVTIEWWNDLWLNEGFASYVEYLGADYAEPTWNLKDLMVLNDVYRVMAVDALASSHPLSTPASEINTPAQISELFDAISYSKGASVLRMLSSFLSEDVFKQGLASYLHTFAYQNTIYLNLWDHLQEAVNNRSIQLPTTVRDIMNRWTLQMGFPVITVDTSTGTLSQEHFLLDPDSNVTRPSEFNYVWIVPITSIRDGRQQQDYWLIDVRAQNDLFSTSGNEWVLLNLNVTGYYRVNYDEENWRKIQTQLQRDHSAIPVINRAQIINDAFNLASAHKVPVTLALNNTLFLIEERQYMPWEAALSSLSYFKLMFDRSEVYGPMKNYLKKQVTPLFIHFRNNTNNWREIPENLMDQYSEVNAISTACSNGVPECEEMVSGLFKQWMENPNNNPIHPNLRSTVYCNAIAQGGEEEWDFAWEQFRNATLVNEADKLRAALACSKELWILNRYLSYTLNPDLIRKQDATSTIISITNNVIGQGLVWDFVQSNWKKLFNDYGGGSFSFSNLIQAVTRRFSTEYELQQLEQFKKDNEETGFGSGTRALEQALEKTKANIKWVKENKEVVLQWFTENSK

SMILES | IC50 (Aminopeptidase N) [µM] | IC50 [1] [µM]
COC(=O)[C@@H]1C[C@H](NC(=O)c2ccncc2)CN1C(C)=O | 74.8 | 2.2
COC(=O)[C@@H]1C[C@H](N)CN1C(C)=O | 24.1 | 1.5
COC(=O)[C@@H]1C[C@H](N=[N+]=[N-])CN1C(C)=O | 73.7 | 2.6
COC(=O)[C@@H]1C[C@H](NC(=O)/C=C/c2ccccc2)CN1C(=O)CCc1ccc(OC)c(OC)c1 | 233 | 1.6
COC(=O)[C@@H]1C[C@@H](OS(C)(=O)=O)CN1C(=O)/C=C/c1ccc(OC)c(OC)c1 | 46.6 | 1.1
COc1cc(C(=O)N[C@H]2C[C@@H](C(=O)NO)N(C(C)=O)C2)cc(OC)c1OC | 33.5 | 0.001
CC(=O)N1C[C@@H](NC(=O)c2cccnc2)C[C@H]1C(=O)NO | 29.8 | 0.005
COC(=O)[C@@H]1C[C@H](NC(=O)c2ccccc2)CN1C(C)=O | 123 | 2.7
COC(=O)[C@@H]1C[C@H](NC(=O)c2ccc(Cl)cc2)CN1C(C)=O | 122 | 4.2
COC(=O)[C@@H]1C[C@H](NC(=O)c2cnccn2)CN1C(C)=O | 82.6 | 2.1
COC(=O)[C@@H]1C[C@H](NC(=O)c2ccc([N+](=O)[O-])cc2)CN1C(C)=O | 72.3 | 5.2
COC(=O)[C@@H]1C[C@H](NC(=O)c2cccnc2)CN1C(C)=O | 78.4 | 1
CC(=O)N1C[C@@H](NC(=O)/C=C/c2ccccc2)C[C@H]1C(=O)NO | 56.1 | 0.004
COc1ccc(CCC(=O)N2C[C@@H](NC(=O)/C=C/c3ccccc3)C[C@H]2C(=O)NO)cc1OC | 96.6 | 0.011
COC(=O)CNC(=O)[C@@H]1C[C@H](NC(=O)c2cc(OC)c(OC)c(OC)c2)CN1C(C)=O | 121 | 0.109
COC(=O)[C@@H]1C[C@@H](O)CN1C(=O)/C=C/c1ccc(OC)c(OC)c1 | 81.8 | 2.9
COC(=O)[C@@H]1C[C@@H](OS(=O)(=O)c2ccc(C)cc2)CN1C(C)=O | 30.4 | 0.3
COC(=O)[C@@H]1C[C@H](NC(=O)c2cccnc2)CN1C(=O)/C=C/c1ccc(OC)c(OC)c1 | 137 | 3
COC(=O)[C@@H]1C[C@H](N=[N+]=[N-])CN1C(=O)/C=C/c1ccc(OC)c(OC)c1 | 71.3 | 3.4
COC(=O)[C@@H]1C[C@H](N)CN1C(=O)CCc1ccc(OC)c(OC)c1 | 68.4 | 2.1
COC(=O)[C@@H]1C[C@@H](O)CN1C(C)=O | 38.6 | 2
COC(=O)[C@@H]1C[C@H](N)CN1C(=O)/C=C/c1ccc(OC)c(OC)c1 | 70.6 | 
COC(=O)[C@@H]1C[C@H](NC(=O)/C=C/c2ccccc2)CN1C(C)=O | 135 | 0.1
COC(=O)[C@@H]1C[C@H](NC(=O)c2cc(OC)c(OC)c(OC)c2)CN1C(C)=O | 98.4 | 0.1
COc1ccc(CCC(=O)N2C[C@@H](NC(=O)c3cccnc3)C[C@H]2C(=O)NO)cc1OC | 62.2 | 0.012
COC(=O)[C@@H]1C[C@H](NC(=O)c2cccnc2)CN1C(=O)CCc1ccc(OC)c(OC)c1 | 196 | 2.2
COC(=O)[C@@H]1C[C@H](NC(=O)c2ccc(Br)cc2)CN1C(C)=O | 149 | 6.1
COC(=O)[C@@H]1C[C@H](NC(=O)/C=C/c2ccc(OC)c(OC)c2)CN1C(C)=O | 162 | 0.8
COc1cc(C(=O)N[C@H]2C[C@@H](C(=O)O)N(C(C)=O)C2)cc(OC)c1OC | 51.4 | 0.016
